The text below walks through data of ChEMBL document CHEMBL1152585, “Identification of small molecule regulators of the nuclear receptor HNF4alpha based on naphthofuran scaffolds” (Bioorg Med Chem, 2009).

Experiment [1] concerns the target T1, Hepatocyte nuclear factor 4-alpha (Homo sapiens) (UniProt P41235).
T1 sequence (whole entry): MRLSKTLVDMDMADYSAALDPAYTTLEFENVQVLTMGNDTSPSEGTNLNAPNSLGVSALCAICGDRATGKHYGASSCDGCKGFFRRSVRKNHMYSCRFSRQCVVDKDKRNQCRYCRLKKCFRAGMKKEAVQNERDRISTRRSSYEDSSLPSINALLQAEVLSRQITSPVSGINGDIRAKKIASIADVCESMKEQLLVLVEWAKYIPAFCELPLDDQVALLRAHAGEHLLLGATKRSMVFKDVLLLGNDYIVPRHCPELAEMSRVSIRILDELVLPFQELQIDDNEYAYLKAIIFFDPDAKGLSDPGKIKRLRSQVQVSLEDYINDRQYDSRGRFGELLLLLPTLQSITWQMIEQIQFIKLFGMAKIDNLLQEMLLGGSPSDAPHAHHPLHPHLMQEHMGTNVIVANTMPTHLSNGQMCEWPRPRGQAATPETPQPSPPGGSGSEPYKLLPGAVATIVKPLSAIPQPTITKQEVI
As to the kind of experiment: Agonist activity at AF1 deleted human HNF4alpha7 nuclear receptor expressed in human HepG2/C3A cells co-transfected with LexADBD assessed as increase in transcriptional activity after 16 hrs by beta-galactosidase one hybrid assay. The experiment is classed as functional, cell-based.

Experiment [2] addresses T1, Hepatocyte nuclear factor 4-alpha (Homo sapiens). In words: Agonist activity at human full length HNF4alpha nuclear receptor expressed in human HepG2/C3A cells co-transfected with LexADBD assessed as increase in transcriptional activity at 9.3 uM by beta-galactosidase one hybrid assay relative to control. The experiment is classed as functional, cell-based.
The target of experiment [3] is T2, Hepatocyte nuclear factor 4-alpha (Homo sapiens, UniProt P41235).
T2 sequence (P41235 whole entry): T1 sequence (whole entry)
In words: Agonist activity at human full length HNF4alpha nuclear receptor expressed in human HepG2/C3A cells co-transfected with LexADBD assessed as increase in transcriptional activity after 16 hrs by beta-galactosidase one hybrid assay. The experiment is classed as functional, cell-based. The gist of the method:
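Yeast one-hybrid with LexA DNA-binding domain fusions of HNF4α (full length, AF-1-deleted, or LBD lacking F domain). Increasing compound concentrations applied to yeast for 16 h, then β-galactosidase assay. EC50 taken from the dose–response curves.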

In experiment [4] the target is T1, Hepatocyte nuclear factor 4-alpha (Homo sapiens). In words: Agonist activity at human HNF4alpha7 nuclear receptor LBDdetaF expressed in human HepG2/C3A cells co-transfected with LexADBD assessed as increase in transcriptional activity after 16 hrs by beta-galactosidase one hybrid assay. The experiment is classed as functional, cell-based.
The nature of experiment [5]: Cytotoxicity against human HepG2/C3A cells after 48 hrs by MTT assay. The experiment is classed as functional, cell-based. On the technique in general: Tetrazolium dyes change colour on reduction, which living cells bring about.
Experiment [6] concerns HepG2/C3A. In words: Enhancement of beta-galactosidase activity in human HepG2/C3A cells transfected with Gal4 assessed as increase in transcriptional activity after 16 hrs. The experiment is classed as functional, cell-based.
In experiment [7] the test system is HepG2/C3A. In words: Enhancement of beta-galactosidase activity in human HepG2/C3A cells transfected with LexACOUP-TFII assessed as increase in transcriptional activity after 16 hrs. Type of experiment: functional, cell-based.
Experiment [8] deals with HepG2/C3A. As to the kind of experiment: Enhancement of beta-galactosidase activity in human HepG2/C3A cells transfected with estrogen receptor assessed as increase in transcriptional activity after 16 hrs. Type of experiment: functional, cell-based.
Experiment [9] concerns the target T1, Hepatocyte nuclear factor 4-alpha (Homo sapiens). As to the kind of experiment: Agonist activity at human full length HNF4alpha nuclear receptor expressed in human HepG2/C3A cells co-transfected with LexADBD assessed as increase in transcriptional activity at 12.5 uM by beta-galactosidase one hybrid assay relative to control. Type of experiment: functional, cell-based.

Experiment [10] has the same target. As to the kind of experiment: Agonist activity at human full length HNF4alpha nuclear receptor expressed in human HepG2/C3A cells co-transfected with LexADBD assessed as increase in transcriptional activity at 100 uM by beta-galactosidase one hybrid assay relative to control. The experiment is classed as functional, cell-based.
The target is the same in experiment [11]. As to the kind of experiment: Activation of HNFalpha transcriptional activity in human […] cells transfected with ApoB-luc assessed as activation of luciferase reporter gene after 24 hrs. Type of experiment: cell-based. The gist of the method:
(§1)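 HepG2C3A cells seeded at 6 × 10⁴/well in DMEM, transfected 24 h later (JetPEI) with 800 ng total DNA: 250 ng ApoB-Luc or ApoCIII-Luc reporter, 250 ng β-galactosidase plasmid, HNF4α expression vector. Treated 24 h (DMSO 0.5% control). Luciferase read in lysate supernatant and normalised to β-gal (4-MUG fluorescence, ex 365/em 450 nm). Fold induction vs DMSO. At least three independent experiments, in triplicate.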
(In general: Reporter assays use an easily measured gene product as a stand-in for the process of interest.)

For experiment [12] the target is unchanged. As to the kind of experiment: Activation of HNFalpha transcriptional activity in human […] cells transfected with ApoCIII-luc assessed as activation of luciferase reporter gene after 24 hrs. The experiment is classed as cell-based. The gist of the method: as §1
Experiment [13] shares this target. In words: Agonist activity at human full length HNF4alpha nuclear receptor expressed in human HepG2/C3A cells co-transfected with LexADBD assessed as increase in transcriptional activity at 18.7 uM by beta-galactosidase one hybrid assay relative to control. The experiment is classed as functional, cell-based.
Experiment [14] has the same target. As to the kind of experiment: Stabilization of thermal denaturation-induced conformational change in human HNF4alpha nuclear receptor ligand binding domain assessed as change in transition temperature by thermofluor assay. Summed up:
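Human HNF4α LBD (aa 133–368), 6xHis-tagged, expressed in E. coli, purified under denaturing conditions, renatured and TEV-cleaved (apo). Protein at 0.3 mg/mL in 20 mM Tris-Cl pH 8.0, 100 mM NaCl, with 3× molar excess test compound and SYPRO Orange (20× working). Heated 20–90 °C at 1 °C/min. ΔTm = Tm − T0 against a water control; means of 3–6 independent experiments ± SE.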
A general note: Differential scanning fluorimetry follows unfolding on heating by fluorescence.

Experiment [15] shares this target. In words: Agonist activity at human full length HNF4alpha nuclear receptor expressed in human HepG2/C3A cells co-transfected with LexADBD assessed as increase in transcriptional activity at 6.2 uM by beta-galactosidase one hybrid assay relative to control. Type of experiment: functional, cell-based.

Calls of active or inactive are those of the source. The calls are words filed in the database; no cut-off is given here.

For orientation: EC50 means the midpoint of the concentration-response curve. For orientation: IC50 means the concentration at which inhibition is half-maximal. Turning to `COc1ccc2c(ccc3oc([N+](=O)[O-])cc32)c1`, the outcome in experiment [1] and in experiment [4] was inactive. Also, the fold change (FC) in [2] is 8.05. For the same compound, the EC50 in experiment [3] is 2.57 µM. Moreover, half-maximal inhibition in [5] (IC50) required 2.24 µM.
With `COc1cc2ccccc2c2cc([N+](=O)[O-])oc12`, in [2], the fold change (FC) amounted to 6.6. Besides, the result in experiment [6], in [7] and in experiment [8] was inactive. Also, the EC50 in [3] is 1.47 µM. The IC50 in [5] is 4.4 µM.
With `O=[N+]([O-])c1cc2c(ccc3ccccc32)o1`, in [9], the fold change (FC) is 4.46. Further, the EC50 in experiment [3] stood at 2.09 µM. For the same compound, the half-maximal inhibitory concentration (IC50) in experiment [5] is 2.51 µM.
Turning to `NC(=O)c1cc2c(ccc3ccccc32)o1`, the fold change (FC) in experiment [10] turned out to be 2. Also, the EC50 in experiment [3] is above 100 µM. Also, the concentration for half-maximal inhibition (IC50) in experiment [5] is above 5 µM.
As to `O=[N+]([O-])c1oc2ccc3ccccc3c2c1CCO`, in experiment [9], the fold change (FC) came out at 4.58. Also, the EC50 in experiment [3] came to 1.22 µM. This compound registered an IC50 in experiment [5] of 2.04 µM.
`COc1ccc2ccc3oc([N+](=O)[O-])cc3c2c1`: in experiment [2], the fold change (FC) came out at 7.97. Moreover, the EC50 in [3] came out at 2.33 µM. Further, in [5], the IC50 turned out to be 2.28 µM.
Take `Cc1c([N+](=O)[O-])oc2ccc3ccccc3c12`: the Activity result in [11] and in experiment [12] was “Dose-dependent effect” throughout. Besides, the EC50 in [3] came out at 1.28 µM. Moreover, the fold change (FC) in experiment [13] came out at 5.51. The same compound gave an IC50 in [5] above 5 µM.
A word on the ΔTm: it is the shift of the melting midpoint relative to a reference. Regarding `O=[N+]([O-])c1cc2c(ccc3cc(O)ccc32)o1`, the EC50 in experiment [3] turned out to be 1.95 µM. Further, the ΔTm in experiment [14] was 0.84 °C. The fold change (FC) in experiment [15] stood at 11.1. Moreover, in [5], the IC50 is 5 µM.
